Screening data as filed in PubChem.
A selection: hits, their analogues and other compounds. The true share with any hit is near 2.5%.
DENV2 CPE: inhibitors of DENV2 cytopathic effect | DENV2-infected cells, cytopathic effect rescue, plate reader | CPE inhibition, % at 9.99 µM | 350,000 tested, 1.7% active | AID 651640; in the data active = CPE inhibition above about 20%, passing the limit was not always enough; inconclusive = no clear call, values can overlap the other calls; tested in BHK-21 cells
PglD DTNB: inhibitors of Campylobacter jejuni PglD acetyltransferase; purified PglD enzyme, DTNB colorimetric CoA detection; inhibition, % at 12.5 µM; 360,000 tested, 0.098% active; AID 602405; in the data active = inhibition above about 16%, passing the limit was not always enough; inconclusive = no clear call, values can overlap the other calls
E-sel inducer: E-selectin induction on HUVECs | P16581 | HUVEC E-selectin immunofluorescence imaging; normalized: neutral wells 0, TNF-alpha wells 100 | activation, % at 7.58 µM | 260,000 tested, 0.37% active | AID 686992;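 active = mean E-selectin-positive cell signal at least 10% of the positive control, reached in at least 60% of replicates, without over 20% cell loss; inconclusive = no rule given, readout overlaps actives, possibly toxicity-flagged; inactive = the rest, including those meeting only one limit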
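Read-out basis: % PE-positive cells; Test system: HUVEC primary endothelial cells; Technique: immunofluorescence imaging; Dosing: single-point compound dose.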
ERAP1 HTS inh: ERAP1 (human) enzyme inhibition; inhibition, % at 10.7 µM; recombinant ERAP1, Leu-AMC fluorescence, 60 min; 340,000 tested, 0.15% active; Q9NZ08;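 active = mean replicate inhibition of at least 30%, or all replicates individually reaching that 30% level; inactive = mean below 30% and not every replicate reaching it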
Target sequence (Q9NZ08 whole entry, looked up): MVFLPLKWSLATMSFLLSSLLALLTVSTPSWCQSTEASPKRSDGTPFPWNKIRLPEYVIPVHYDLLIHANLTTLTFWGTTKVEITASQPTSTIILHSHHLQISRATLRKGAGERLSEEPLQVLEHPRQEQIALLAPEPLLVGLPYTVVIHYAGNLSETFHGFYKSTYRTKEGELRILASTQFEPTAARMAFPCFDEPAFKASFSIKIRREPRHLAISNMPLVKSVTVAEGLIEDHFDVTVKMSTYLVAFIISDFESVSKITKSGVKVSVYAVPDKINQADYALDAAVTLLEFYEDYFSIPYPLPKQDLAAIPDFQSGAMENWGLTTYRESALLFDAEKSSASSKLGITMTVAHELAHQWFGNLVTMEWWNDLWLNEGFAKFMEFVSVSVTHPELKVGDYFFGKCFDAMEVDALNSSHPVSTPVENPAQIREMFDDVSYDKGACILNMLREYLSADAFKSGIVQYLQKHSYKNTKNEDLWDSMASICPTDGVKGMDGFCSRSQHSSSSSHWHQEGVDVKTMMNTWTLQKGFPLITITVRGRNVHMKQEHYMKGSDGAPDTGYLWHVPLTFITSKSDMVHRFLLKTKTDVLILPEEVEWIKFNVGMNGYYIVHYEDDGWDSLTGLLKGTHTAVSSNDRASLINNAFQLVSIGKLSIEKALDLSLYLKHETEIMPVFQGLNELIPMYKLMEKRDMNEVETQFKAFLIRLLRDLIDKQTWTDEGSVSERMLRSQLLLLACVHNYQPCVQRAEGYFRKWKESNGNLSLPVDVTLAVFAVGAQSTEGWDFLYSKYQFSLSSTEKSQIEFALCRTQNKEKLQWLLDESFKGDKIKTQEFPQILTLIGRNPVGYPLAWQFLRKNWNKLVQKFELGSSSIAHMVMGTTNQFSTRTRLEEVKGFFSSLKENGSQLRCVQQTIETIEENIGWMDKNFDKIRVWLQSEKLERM
SIRT5 inh: inhibitors of human sirtuin-5 desuccinylase. Q9NXA8. Purified SirT5, succinyl-peptide AMC, trypsin-coupled fluorescence. inhibition, % at 15 µM. 330,000 tested, 1.1% active. AID 652115; in the data active = inhibition above about 15%; inconclusive = no clear call, values can overlap the other calls
A number is an active result; – = inactive; ? = inconclusive; · = not tested or not shown; + = active, no number.

SMILES	DENV2 CPE	PglD DTNB	E-sel inducer	ERAP1 HTS inh	SIRT5 inh
C[C@@H]1CN([C@H](C)CO)C(=O)c2cc(NS(C)(=O)=O)ccc2O[C@H]1CN(C)C(=O)Nc1ccc2c(c1)OCO2	–	–	197	–	–
CCOC1=C2CN(S(=O)(=O)c3ccc(Cl)cc3)[C@H](c3ccccc3)C[C@@H]2N(S(=O)(=O)c2ccc(C)cc2)[C@H](c2ccccc2)C1	–	–	–	–	–
CCn1c(C)[n+](CC)c2ccc(S(=O)(=O)N(C)C)cc21	–	–	·	39	–
O=C(Cn1ccc(NC(=O)OCc2ccccc2)nc1=O)NCCCN1CCCC1=O	114	–	–	·	·
C[C@H](CO)N1C[C@H](C)[C@H](CN(C)C(=O)NC2CCCCC2)Oc2ccc(NC(=O)Nc3ccc4c(c3)OCO4)cc2C1=O	–	–	–	–	–
Cc1cccc[n+]1CC(=O)Nc1cccc([N+](=O)[O-])c1	–	·	·	–	–
C[C@@H]1CCCCO[C@H](CN(C)C(=O)Nc2ccc(C(F)(F)F)cc2)[C@@H](C)CN([C@@H](C)CO)C(=O)c2cc(NC(=O)C3CCCCC3)ccc2O1	22	–	–	–	–
COc1ccc(C2=NC(C)(C)Cc3cc(OC)c(OC)cc32)cc1OC	–	–	–	–	–
CC(C)C[C@H]1CNC(=O)C(=O)N1C[C@H](Cc1ccc(O)cc1)NC(=O)CC12CC3CC(CC(C3)C1)C2	–	·	–	–	–
Cc1noc(C)c1NC(=O)N(C)C[C@H]1Oc2c(NC(=O)C3CC3)cccc2C(=O)N([C@H](C)CO)C[C@H]1C	24	–	–	–	–
CCNC(=O)N(CC)C[C@H]1N[C@@](Cc2ccccc2)(C(=O)OC)[C@H]2C(=O)N(Cc3ccccc3)C(=O)[C@@H]12	37.2	–	–	–	–
Oc1ccc(-c2n[nH]c(C(F)(F)F)c2-c2ccccc2)c(O)c1	–	·	–	–	44
O=C(NCC1CCCO1)c1ccc(S(=O)(=O)Nc2ccccc2F)cc1 (stereo unspecified)	101	·	–	–	–
CN1C(=O)c2cc(NC(=O)c3ccc(C(F)(F)F)cc3)ccc2OC[C@H]2O[C@@H](CC(=O)NC3Cc4ccccc4C3)CC[C@H]21	–	–	–	·	–
Cc1ccc(C(=O)Nc2cccc(-c3ccc(N4CCOCC4)nn3)c2)cc1[N+](=O)[O-]	–	–	·	–	–
CN(C)C(=O)c1cccc(-c2ccc([C@H]3[C@H](CO)N4CCCCN(Cc5cccnc5)C[C@@H]34)cc2)c1	–	–	–	–	–
CCCNC(=O)Nc1ccc2c(c1)C(=O)N(C)[C@H]1CC[C@H](CC(=O)Nc3ccc4c(c3)CCCC4)O[C@@H]1CO2	?	–	–	–	–
CC1CCN(Cc2cc(=O)oc3cc(O)c(Cl)cc23)CC1	–	–	–	60	–
CCCCOc1ccc(/C=C/C(=O)OCC(=O)N2CC(=O)Nc3ccccc32)cc1OCC	–	·	·	–	17.0
CCN(C(=O)COC(=O)c1cc(=O)[nH]c2ccccc12)c1c(N)n(Cc2ccccc2)c(=O)[nH]c1=O	65.3	·	–	–	–
Cn1cccc1C(=O)OCC(=O)NC(=O)c1ccc(Cl)cc1	26	–	–	–	–
C=CCN1C=C2C(=O)C(C)(OC(=O)c3cccs3)C(=O)C=C2C=C1CCCC(=O)OC (stereo unspecified)	?	–	–	–	·
O=C(NC1CCCCC1)[C@@H]1[C@@H](CO)[C@@H]2Cn3c(cccc3=O)[C@H]1N2CC1CCCCC1	?	·	–	–	19
Cc1ccc(S(=O)(=O)Nc2ccc3c(c2)C(=O)N([C@@H](C)CO)C[C@H](C)[C@@H](CN(C)S(=O)(=O)c2ccc(F)cc2)OCCCC[C@@H](C)O3)cc1	–	·	–	–	–
CN1c2ccc(-c3ccc(C#N)cc3)cc2[C@@H]2[C@@H](CCN2C(=O)Nc2ccccc2F)[C@@H]1CO	42	–	–	–	–
SMILES	DENV2 CPE	PglD DTNB	E-sel inducer	ERAP1 HTS inh	SIRT5 inh
CCOc1ccc(CN2CCCC(CO)(Cc3ccccc3F)C2)cc1 (stereo unspecified)	–	–	·	–	–
C[C@@H]1CN([C@@H](C)CO)C(=O)Cc2cc(NC(=O)CCCN(C)C)ccc2O[C@@H]1CN(C)S(=O)(=O)c1ccc(F)cc1	–	–	–	–	–
O=C(NCCCN1CCOCC1)C1CCC(=O)N1CCc1ccccc1 (stereo unspecified)	28.6	–	–	–	–
CN1C(=O)c2cc(NC(=O)c3ccc(C#N)cc3)ccc2OC[C@H]2O[C@@H](CC(=O)NC3Cc4ccccc4C3)CC[C@@H]21	75	–	–	–	–
C[C@@H]1CCCCO[C@H](CN(C)Cc2ccc(C(F)(F)F)cc2)[C@H](C)CN([C@@H](C)CO)C(=O)c2cc(NS(=O)(=O)c3ccc(F)cc3)ccc2O1	–	–	–	–	–
O=C(NCC1CCCCC1)[C@@H]1[C@@H](CO)[C@@H]2Cn3c(ccc(-c4cccnc4)c3=O)[C@H]1N2	106	·	–	–	–
C[C@@H]1CN([C@@H](C)CO)S(=O)(=O)c2ccc(-c3cccc(C(=O)N(C)C)c3)cc2O[C@H]1CN(C)Cc1ccc2c(c1)OCO2	–	–	·	–	19.4
CN1CCN(C(=O)c2cc3sc4ccccc4c3s2)CC1	43	–	–	–	–
C[C@@H]1CCCCO[C@@H](CN(C)C(=O)CCC(F)(F)F)[C@H](C)CN([C@H](C)CO)C(=O)c2cc(NC(=O)c3ccncc3)ccc2O1	21	·	–	–	–
C[C@H](CO)N1C[C@H](C)[C@@H](CN(C)C(=O)Nc2ccccc2)Oc2ccc(NC(=O)Cc3cn(C)c4ccccc34)cc2CC1=O	–	–	–	–	–
COc1ccc(NC(=O)Nc2ccc3c(c2)C(=O)N([C@@H](C)CO)C[C@H](C)[C@H](CN(C)C(=O)Nc2ccc4c(c2)OCO4)OCCCC[C@H](C)O3)cc1	–	–	–	–	–
C[C@H]1CN([C@@H](C)CO)C(=O)c2cccc(NS(=O)(=O)c3ccc(F)cc3)c2O[C@H]1CN(C)S(=O)(=O)c1cccs1	–	–	235	–	–
COc1ccc2c(c1)OC(O)(C(F)(F)F)CC2=O (stereo unspecified)	·	–	·	–	–
O=C(NC(=S)N1CCN(c2ccc([N+](=O)[O-])cc2)CC1)c1ccccc1	–	·	33	–	–
CC[C@]12c3[nH]c4cc(CCC(=O)N(C)C)ccc4c3CCN1C(=O)[C@@H](CC(=O)NCCC1=CCCCC1)C[C@@H]2C(=O)N1CCN(C(=O)C2CC2)CC1	–	–	–	–	–
CCCN(C)C[C@@H]1Oc2cc(-c3cccc(OC)c3)ccc2S(=O)(=O)N([C@@H](C)CO)C[C@@H]1C	–	–	–	–	–
C[C@H](CO)N1C[C@H](C)[C@@H](CN(C)S(C)(=O)=O)OCCCC[C@H](C)Oc2ccc(NC(=O)Cc3ccccc3)cc2C1=O	?	–	–	–	–
O=C(O)Cc1ccc(Nc2cnn(C34CC5CC(CC(CC(=O)O)(C5)C3)C4)c(=O)c2Cl)cc1	–	–	–	–	15
CSc1ccc(Cn2nnc(C(=O)NCCc3ccc(Cl)cc3)c2N)cc1	–	–	–	–	–
O=C(CN1C(=O)c2ccccc2S1(=O)=O)N1CCc2ccccc2C1	·	–	·	·	·
O=C(C[C@@H]1CC[C@H](NC(=O)c2ccc(F)cc2)[C@H](CO)O1)NCc1ccncn1	–	–	–	–	–
Cc1ccc(S(=O)(=O)N2CCN(c3ncnc4sccc34)CC2)cc1	–	–	–	–	–
COc1ccc(-c2cc3nc(-c4ccccc4)cc(N4CCN(C(=O)c5ccsc5)CC4)n3n2)cc1	63	–	–	–	–
CCC(=O)N1[C@H](CO)[C@H](c2ccccc2)C12CN(C(=O)Cc1ccccc1)C2	–	·	–	–	–
C[C@@H]1CN([C@@H](C)CO)C(=O)c2cc(NC(=O)c3ccncc3)ccc2O[C@@H](C)CCCCO[C@@H]1CN(C)Cc1ccc(C(F)(F)F)cc1	–	–	–	–	16
O=C(NCC1COc2ccccc2O1)c1cccs1 (stereo unspecified)	–	·	·	–	–
